Source: PubChem (Broad Institute)
In the library only some 3.8% were active in any assay of this set; here they are far more common.
FN deposit inh: fibronectin deposition inhibition; AID 743247; actives 0.086% (n = 350,000); inhibition, % at 12.6 µM; AH1F fibroblasts, Alexa488-fibronectin deposition fluorescence, overnight;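 active means mean inhibition across replicates of 30% or more, regardless of how many single replicates reach that level; inconclusive means mean under 30% yet at least half of replicates reach 30%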
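Material – AH1F fibroblast monolayer, labelled fibronectin deposition · Reagent – labelled fibronectin 24 nM · Timing – 1 h adhesion, overnight exposure · Measured by – fluorescence at 485 nm excitation, 525 nm emission · Read-out – inhibition of fibronectin deposition signal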
ARNT TACC3 PPI: disrupts binding between human ARNT and TACC3; Q9Y6A5; AlphaScreen His-ARNT PAS-B/GST-TACC3 binding, luminescence; TACC3 fragment carries E629A point mutation; inhibition, % at 9.99 µM; actives 0.66% (n = 390,000); AID 623870;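 active means mean inhibition of replicates at least 50% and at least half of replicates each reaching 50%; inconclusive means half or more replicates reach 50% but mean below 50%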
SIRT5 block: blocks human SIRT5 desuccinylation of peptide. Purified SirT5, succinyl-peptide AMC, trypsin-coupled fluorescence. inhibition, % at 15 µM. actives 1.1% (n = 330,000). AID 652115; in the data active means inhibition above about 15%; inconclusive means no clear call, values can overlap the other calls
Target sequence (Q9NXA8 whole entry, looked up): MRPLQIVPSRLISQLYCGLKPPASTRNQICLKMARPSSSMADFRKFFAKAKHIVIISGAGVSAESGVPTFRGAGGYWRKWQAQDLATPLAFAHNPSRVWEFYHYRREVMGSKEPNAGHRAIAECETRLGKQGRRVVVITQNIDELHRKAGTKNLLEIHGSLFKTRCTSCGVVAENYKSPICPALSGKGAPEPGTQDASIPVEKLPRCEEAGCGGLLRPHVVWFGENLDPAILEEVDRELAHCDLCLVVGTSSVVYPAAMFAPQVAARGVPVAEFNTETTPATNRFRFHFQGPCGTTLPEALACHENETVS
Xi reactivation: reactivates the inactive X chromosome in mouse fibroblasts. XiGFP mouse fibroblasts, % GFP-positive cells imaging, 3 d; cells co-treated with 5-aza-dC sensitizer; scaled so ellipticine positive control = 100%. activation, % at 7.58 µM. actives 0.055% (n = 360,000);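 active means mean normalized replicate activation at least 10% and every replicate at or above 10%; inconclusive means only one of the two criteria met; inactive means mean below 10% and not all replicates reach 10%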
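Material: XiGFP fibroblasts, SV40-immortalized. Buffer or medium: DMEM plus 5-aza-dC sensitizer. Compound: single concentration per compound, delivered by pin transfer. Times: 3 days compound exposure. Controls: ellipticine 6 µM.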
FGF22 binding-1: FGF22 (human) thermal shift binding; Q9HCT0; recombinant FGF22 thermal shift, SYPRO orange fluorescence; percent of sucrose octasulfate shift, DMSO zero; activity (Tm shift, normalised), % at 9.99 µM; actives 1.5% (n = 340,000); AID 651658;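 active means mean Tm shift, scaled 0 neutral to 100 positive control, at about 1.3% or above, every replicate too, limit read from the data; inconclusive means no clear call, values can overlap the other calls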
Target sequence (Q9HCT0 whole entry, looked up): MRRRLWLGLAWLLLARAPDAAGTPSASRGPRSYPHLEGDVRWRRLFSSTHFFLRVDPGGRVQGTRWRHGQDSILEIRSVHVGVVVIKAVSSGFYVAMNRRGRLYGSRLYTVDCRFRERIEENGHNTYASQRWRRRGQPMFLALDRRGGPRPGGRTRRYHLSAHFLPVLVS
DENV2 CPE: protects cells from dengue virus 2 cytopathic effect. DENV2-infected cells, cytopathic effect rescue, plate reader. CPE inhibition, % at 9.99 µM. actives 1.7% (n = 350,000). AID 651640; in the data active means CPE inhibition above about 20%, passing the limit was not always enough; inconclusive means no clear call, values can overlap the other calls; tested in BHK-21 cells
FGF22 binding-2: FGF22 (human) binding in thermal shift. recombinant FGF22 thermal shift, SYPRO orange fluorescence. AID 720646. shares compounds with FGF22 binding-1. thermal shift activity, °C (ΔTm) at 38 µM. actives 2% (n = 1,000);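 active means fitted rise in melting shift crosses a set limit at or below the top valid dose tested; inconclusive means flat fit at mid-level activity, or a poor quality fit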
FGF22 TSA: FGF22 (human) binding by thermal shift; Tm shift (activity), % at 38 µM; Thermal shift assay, SYPRO orange, melting temperature shift; shares compounds with FGF22 binding-1; 50 tested, under 10 active;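 active means compounds whose fitted dose curve of melting temperature shift rises past a set threshold within the tested doses; inconclusive means flat curve at moderate activity, or poor curve fit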
TSA no protein: shows thermal shift signal without protein, FGF22 counter-screen; shares compounds with FGF22 binding-1; compound-only SYPRO orange thermal shift counter-screen, no protein; AC50, µM (top dose mostly 38 µM); actives 2% (n = 1,000); AID 743019;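 active means rising signal whose fitted curve reaches the 0.54 level within the top valid dose, showing a melting point, actives reach about 13 µM in these data; inactive means the rest, including activity in the opposite direction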; further: value is where the raw curve crosses a fixed level and not half-maximal
Each line names hits and unclear results; the compound was inactive in the other large screens (follow-up assays come after a bar, where shown).

O=S(=O)(c1cccc2cccnc12)N1CCN(Cc2ccccc2)CC1	FGF22 binding-1 1.4 | FGF22 binding-2 inactive | TSA no protein inactive
C/C=C/c1ccc([C@H]2[C@@H](C#N)N(C(=O)c3cccnc3)[C@H]2CO)cc1	DENV2 CPE inconclusive
C[C@@H]1CN([C@@H](C)CO)C(=O)c2cccc(N(C)C)c2O[C@H]1CN(C)Cc1ccc(C(=O)O)cc1	FGF22 binding-1 2.7 | FGF22 binding-2 inactive | TSA no protein inactive
CC(=O)Nc1ccc2nc(NC(=O)COc3ccc(C)cc3)sc2c1	FGF22 binding-1 1.5 | FGF22 binding-2 inactive | TSA no protein 12µM
O=C(c1ccc(S(=O)(=O)Nc2ccccc2Cl)cc1)N1CCOCC1	none (no result: DENV2 CPE)
CO[C@@H](CN(C)C(=O)c1ccccc1F)[C@@H](C)CN([C@@H](C)CO)S(=O)(=O)c1ccc(F)cc1	none
O=C(N[C@H]1CC[C@@H](CC(=O)N2CCc3ccccc3C2)O[C@@H]1CO)C1CC1	none
C[C@@H]1CCCCO[C@@H](CN(C)C(=O)Cc2ccccc2)[C@H](C)CN([C@@H](C)CO)C(=O)c2cc(NC(=O)CCCCCC(=O)Nc3ccccc3N)ccc2O1	none (no result: FN deposit inh)
Cc1cc(C)cc(NC(=O)CN2C(=O)NC(Cc3c[nH]c4ccccc34)C2=O)c1 (configuration not stated)	FGF22 binding-1 1.6 (no result: ARNT TACC3 PPI) | TSA no protein inactive
CCN(CC)c1ccc2cc(S(=O)(=O)c3ccc(Cl)cc3)c(=O)oc2c1	FGF22 binding-1 24 (no result: ARNT TACC3 PPI, SIRT5 block) | FGF22 binding-2 inactive | TSA no protein inactive
Cc1cccc(NC(=O)CSc2nnc(-c3ccccc3C)o2)c1	none (no result: SIRT5 block, Xi reactivation, FGF22 binding-1, DENV2 CPE)
Cc1ccc(NC(=O)Cc2c(F)cccc2Cl)cc1S(=O)(=O)N1CCOCC1	none
O=C(C[C@H]1C=C[C@@H](NC(=O)c2ccc(F)cc2)[C@@H](CO)O1)NCc1ccncn1	none
CN(Cc1c(C(=O)N/N=C/c2ccccc2)nnn1-c1nonc1N)c1ccccc1	none
CC(C)c1c(C(=O)N/N=C/c2c[nH]c3ccccc23)nnn1-c1nonc1N	FGF22 binding-1 2.3 | FGF22 TSA inactive | TSA no protein inactive
O=C(CN1CCOCC1)N[C@@H]1CC[C@@H](CCn2cc(C3CC3)nn2)O[C@H]1CO	none
O=C(Nc1cccnc1)c1ccc(NS(=O)(=O)c2cccc([N+](=O)[O-])c2)cc1	FGF22 binding-1 1.8 | FGF22 binding-2 inactive | TSA no protein inactive
COc1ccc(-c2ccc3c(c2)[C@@H]2[C@@H](CCN2C(=O)CN2CCOCC2)[C@H](CO)N3)cc1	none
CNC(=O)C[C@@H]1CC[C@H]2[C@@H](COC[C@H](O)CN2S(=O)(=O)c2ccc(Oc3ccccc3)cc2)O1	none
Cn1c(C(=O)NCCc2c[nH]c3ccccc23)cc2sccc21	FGF22 binding-1 1.6 | FGF22 binding-2 inactive | TSA no protein inactive
CO[C@H]1CN(C)C(=O)c2ccc(NC(=O)c3ccccc3F)cc2OC[C@@H](C)N(CC2CC2)C[C@@H]1C	none
Cc1ccc(S(=O)(=O)N(C)C[C@H]2Oc3ccc(NC(=O)Cn4cnnn4)cc3CC(=O)N([C@H](C)CO)C[C@H]2C)cc1	none (no result: FN deposit inh)
CC(=O)c1ccc(OCCCC(=O)Nc2ccc(S(=O)(=O)N3CCOCC3)cc2)cc1	FGF22 binding-1 1.9 | FGF22 binding-2 inactive | TSA no protein inactive
Cc1ccc(S(=O)(=O)Nc2ccc3c(c2)CC(=O)N([C@@H](C)CO)C[C@H](C)[C@@H](CN(C)S(C)(=O)=O)O3)cc1	FGF22 binding-1 2.2 | FGF22 binding-2 inactive | TSA no protein inactive
C[C@@H]1CN([C@@H](C)CO)C(=O)c2cccc(NS(=O)(=O)c3cn(C)cn3)c2O[C@@H]1CN(C)S(=O)(=O)c1ccc(Cl)cc1	FGF22 binding-1 1.5 | FGF22 binding-2 inactive | TSA no protein inactive
CN(Cc1c(C(=O)N/N=C/c2ccc(O)cc2)nnn1-c1nonc1N)c1ccccc1	FGF22 binding-1 1.9 | FGF22 binding-2 inactive | FGF22 TSA inactive | TSA no protein inactive
CC(C)C#Cc1cnc2c(c1)C(=O)N([C@H](C)CO)C[C@@H](C)[C@@H](CN(C)C(=O)Nc1ccc(F)cc1)O2	none
Cc1noc(C)c1NC(=O)N(C)C[C@H]1OCCCC[C@H](C)Oc2ccc(NS(C)(=O)=O)cc2C(=O)N([C@@H](C)CO)C[C@H]1C	DENV2 CPE inconclusive (no result: FN deposit inh, SIRT5 block)
COc1ccc(OCC(O)CN2CCN(c3ccc(OC)cc3)CC2)cc1 (configuration not stated)	none
C[C@H]1CN([C@@H](C)CO)C(=O)Cc2cc(NS(=O)(=O)c3ccc(F)cc3)ccc2O[C@H]1CN(C)CC1CCCCC1	SIRT5 block 17, FGF22 binding-1 12 (no result: FN deposit inh) | FGF22 binding-2 inactive | TSA no protein inactive
COc1ccc(OC(C)C(=O)N(C)Cc2nc(-c3cccc(C)c3)no2)cc1 (configuration not stated)	FGF22 binding-1 1.6 | FGF22 binding-2 inactive | TSA no protein inactive
C[C@@H]1CN([C@@H](C)CO)S(=O)(=O)c2ccc(C#CCN(C)C)cc2O[C@H]1CN(C)Cc1cccnc1	none
COc1ccc(S(=O)(=O)N2CCC(C(=O)NCCC(=O)NCc3ccncc3)CC2)cc1	none
COc1cc2cnc(-c3ccccc3)c(C(=O)c3ccc(F)cc3)c2cc1OC	none (no result: SIRT5 block)
CCCN1[C@@H]2c3ccc(-c4cccc(OC)c4)c(=O)n3C[C@H]1[C@H](CO)[C@H]2C(=O)NCC	none (no result: FN deposit inh)
COc1ccc([N+](=O)[O-])cc1NS(=O)(=O)c1cc(C(=O)N2CCN(C)CC2)ccc1OC	none
COc1ccc(C(=O)Nc2nc(CC(=O)NCCc3ccccc3)cs2)cc1	FGF22 binding-1 2.2 | FGF22 binding-2 inactive | TSA no protein inactive
Cc1[nH]c(=O)[nH]c(=O)c1S(=O)(=O)Nc1cccc([N+](=O)[O-])c1C	FGF22 binding-1 4.6 | FGF22 binding-2 inactive | TSA no protein inactive
COc1ccc(C(=O)Nc2nc(CC(=O)NCCc3cccc(OC)c3)cs2)cc1	DENV2 CPE inconclusive
